RAD54 branch – RAD54 (human) branch migration inhibition; RAD54 Holliday junction branch migration, FAM/BHQ fluorescence; inhibition, % at 10.4 µM; Q92698; AID 602329; 360,000 compounds, 0.14% hits;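 active means mean normalized replicate activity at least 40 and at least half of replicates scoring 40 or more; inconclusive means only one of the two criteria met; inactive means mean below 40 and under half of replicates reaching 40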;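 further: 0% = median of neutral control wells and 100% = median of positive control wells; inhibitors cause a drop in the FAM fluorescence signal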
RAD52 anneal inh – blocks human RAD52 DNA annealing | 360,000 compounds, 0.46% hits | recombinant RAD52 DNA annealing, FRET fluorescence | P43351 | AID 651710 | inhibition, % at 18.7 µM;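 active means every replicate showing at least 50% inhibition; inconclusive means mean inhibition at least 50% but not in every replicate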
Target sequence (P43351 whole entry, looked up): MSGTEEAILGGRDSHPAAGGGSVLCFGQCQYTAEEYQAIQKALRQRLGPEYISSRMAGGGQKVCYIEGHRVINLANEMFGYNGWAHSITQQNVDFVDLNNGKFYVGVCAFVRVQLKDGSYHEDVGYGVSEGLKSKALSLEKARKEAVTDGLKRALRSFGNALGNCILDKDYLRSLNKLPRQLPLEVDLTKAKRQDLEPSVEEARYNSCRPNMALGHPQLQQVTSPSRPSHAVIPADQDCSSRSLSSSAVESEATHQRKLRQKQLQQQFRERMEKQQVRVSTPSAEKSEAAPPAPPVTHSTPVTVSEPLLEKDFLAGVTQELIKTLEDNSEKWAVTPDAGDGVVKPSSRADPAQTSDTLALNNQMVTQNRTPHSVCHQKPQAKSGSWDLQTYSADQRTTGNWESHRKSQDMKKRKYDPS
E-selectin induc – induces E-selectin expression in human endothelial cells; P16581; HUVEC E-selectin immunofluorescence imaging; normalized: neutral wells 0, TNF-alpha wells 100; activation, % at 7.58 µM; 260,000 compounds, 0.37% hits;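 active means mean E-selectin-positive cell signal at least 10% of the positive control, reached in at least 60% of replicates, without over 20% cell loss; inconclusive means no rule given, readout overlaps actives, possibly toxicity-flagged; inactive means the rest, including those meeting only one limit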
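System: HUVEC, human umbilical vein endothelial cells; quantity: 3,000 cells/well; buffer or medium: EGM-2 medium, gelatin-coated wells; dosing: single-point compound dose; detection: immunofluorescence imaging; evaluation: % PE-positive cells; benchmarks: TNF-alpha, DMSO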
PglD inh – inhibitors of Campylobacter jejuni PglD acetyltransferase; purified PglD enzyme, DTNB colorimetric CoA detection; inhibition, % at 12.5 µM; 360,000 compounds, 0.098% hits; AID 602405; in the data active means inhibition above about 16%, passing the limit was not always enough; inconclusive means no clear call, values can overlap the other calls
Xi reactivation – X-chromosome reactivation activator; XiGFP mouse fibroblasts, % GFP-positive cells imaging, 3 d; cells co-treated with 5-aza-dC sensitizer; scaled so ellipticine positive control = 100%; activation, % at 7.58 µM; 360,000 compounds, 0.055% hits; AID 743238;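 active means mean normalized replicate activation at least 10% and every replicate at or above 10%; inconclusive means only one of the two criteria met; inactive means mean below 10% and not all replicates reach 10%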;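 further: 0% = median of on-plate neutral control wells and 100% = ellipticine 6 µM median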
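assay system = SV40-immortalized XiGFP fibroblast cells, line 68-5-11 | buffer or medium = DMEM plus 5-aza-dC sensitizer | doses = single-point pinned compound dosing | times = 3-day compound exposure, then 15 min fixation at room temperature | benchmarks = positive control ellipticine, 6 µM final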
Ecoli rRNA inh – selective bacterial rRNA inhibition in E. coli; E. coli WT GFP vs humanized-ribosome RFP mutants, fluorescence, 24 h; stronger effect = lower value; DMSO median 0, no signal -100; GFP signal change (wild-type ribosome), % (no concentration beside the values); 350,000 compounds, 1.6% hits;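 active means significant combined selectivity score with lowered wild-type GFP, culture density cut under 30%, mutant RFP and density less affected; inactive means any of these conditions unmet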
Numbers without * were called inactive; ? = inconclusive; / = no result shown; ! = repeats disagree. Compounds with a hit are over-represented: about 2% of the library has one in this group of screens.

SMILES | RAD54 branch | RAD52 anneal inh | E-selectin induc | PglD inh | Xi reactivation | Ecoli rRNA inh
Cc1c(N=Nc2c(O)n(-c3ccc(Br)cc3)c(=O)[nH]c2=O)c(=O)n(-c2ccccc2)n1C | 2 | -25 | / | -4 | 0 | -35*
O=C(COC(=O)c1cccc(O)c1)Nc1ccc(Cl)cc1C(=O)c1ccccc1 | / | 1 | / | / | 0 | -23*
CCC(=NCCCN(CC)CC)c1c(O)n(C2CCCCC2)c(=O)[nH]c1=O | 2 | / | / | 3 | / | /
COc1ccc(C(CC(C)=O)c2c(O)c3ccccc3oc2=O)cc1OC (configuration not stated) | / | -9 | 0 | / | 0 | -3
CN1CC[C@@]2(C)c3cc(O)ccc3N(C)[C@@H]12 | 3 | 69*! | 1 | -1 | 0 | -4
CC(C)C(=O)NC(Oc1ccccc1Cl)C(Cl)(Cl)Cl (configuration not stated) | 1 | -6 | 7 | -3 | 0 | -14*
COP(=O)(OC)C(Nc1ccccc1)c1ccccc1 (configuration not stated) | 1 | 1 | 0 | -2 | 0 | 12
CCCN1[C@@H]2c3ccc(-c4ccc(F)cc4)c(=O)n3C[C@H]1[C@H](CO)[C@H]2C(=O)OC | 3 | 57* | 0 | 0 | 0 | -2
CC(C)OP(=O)(OC(C)C)C(NCc1ccccc1)c1ccccc1 (configuration not stated) | -2 | -14 | 1 | -3 | 0 | -20*
O=C(Cc1ccccc1)N1C[C@@H]2[C@H](c3ccccc31)[C@@H](CO)N2Cc1ccccc1 | 10 | -5 | -1 | 5 | 0 | -6
CC=Cc1ccc2n(c1=O)C[C@@H]1[C@@H](CO)[C@H](C(=O)O)[C@H]2N1S(=O)(=O)c1ccccc1C (mixture of isomers) | -15 | 1 | 0 | -1 | 1 | -1
Cc1cccc(OP(=O)(Nc2cccnc2)Oc2cccc(C)c2)c1 | / | / | 0 | / | 0 | /
CN1CC[C@@]2(C)c3cc(O)ccc3N(C)C2O1 (some centres not stated) | -6 | / | / | -4 | / | /
O=P(Nc1cccnc1)(Oc1ccccc1Cl)Oc1ccccc1Cl | / | -9 | -2 | / | 0 | -33*
COc1ccc(C(CC(=O)c2ccc3c(c2)OCO3)c2c(O)c3ccccc3oc2=O)cc1OC (configuration not stated) | 13 | -13 | 0 | 11 | 0 | -30*
COC(=O)C1=C(C(=O)OC)SC2(S1)C(C(=O)OC)=C(C(=O)OC)Sc1c2ssc1=O | / | -27 | 1 | / | 0 | -23*
CN1CCN(c2ccc([N+](=O)[O-])c(N/N=C3\CN4CCC3CC4)c2)CC1 | 70* | / | -1 | -13 | / | /
Cc1ccccc1-c1ccc([C@H]2[C@@H](CO)N3CCCCN(C(=O)Cc4ccccn4)C[C@@H]23)cc1 | 0 | -8 | 0 | 0 | 0 | -3
CCCN1[C@@H]2c3cccc(=O)n3C[C@H]1[C@H](CO)[C@H]2C(=O)N(C)C | -10 | 1 | 0 | -3 | 1 | 6
CCCCC(=O)N/N=C/c1c(O)n(Cc2ccc(F)cc2)c(=O)[nH]c1=O | / | -114 | ? | / | 0 | -27*
COc1cccc(CN2CC3(C2)[C@H](c2ccccc2)[C@H](CO)N3C(=O)Cc2ccccc2)c1 | / | 0 | 0 | / | 0 | -5
CCCN1[C@@H]2Cn3c(ccc(-c4ccc(OC)cc4)c3=O)[C@H]1[C@@H](C(=O)OC)[C@@H]2CO | 11 | 2 | 0 | -3 | 0 | 0
CS(=O)(=O)N1C[C@@H]2C(c3ccc(Br)cc3)[C@H](C1)N2CC1CC1 (some centres not stated) | / | / | / | / | 0 | -4
COC(=O)[C@H]1[C@H](CO)[C@H]2Cn3c(ccc(-c4ccccc4F)c3=O)[C@@H]1N2Cc1ccncc1 | 6 | 123* | 0 | 2 | 0 | -2
CCNc1cc(N2CCN(C)CC2)ccc1[N+](=O)[O-] | 14 | -9 | / | -3 | 0 | -12
SMILES | RAD54 branch | RAD52 anneal inh | E-selectin induc | PglD inh | Xi reactivation | Ecoli rRNA inh
NC(C(=O)O)c1cc(=O)[nH]o1 (configuration not stated) | -4 | -20 | 84* | -3 | 0 | 12
CC=Cc1ccc2n(c1=O)C[C@H]1[C@H](CO)[C@@H](C(=O)O)[C@@H]2N1S(=O)(=O)c1ccccc1F (mixture of isomers) | -2 | -7 | 0 | -1 | 0 | 0
COC(=O)[C@H]1[C@H](CO)[C@H]2Cn3c(ccc(-c4ccccc4)c3=O)[C@@H]1N2CCc1ccccc1 | -5 | 0 | 0 | -2 | 0 | -4
C=CCn1c(O)c(C(C)=NCCCN(C)C)c(=O)[nH]c1=O | / | -26 | 50* | / | 0 | 19
[O-]c1ccccc1-[n+]1c(-c2ccccc2)cc(-c2ccccc2)cc1-c1ccccc1 | -1 | 61* | 0 | 0 | 0 | -53
COC(=O)[C@H]1[C@H](CO)[C@H]2Cn3c(ccc(-c4ccccc4F)c3=O)[C@@H]1N2Cc1ccccc1 | 0 | 1 | -2 | 2 | 0 | -2
COc1ccc(-n2c(/C=C/c3ccc(O)c(O)c3)nc3ccccc3c2=O)cc1 | -9 | -46 | / | -15 | 0 | -21*
COC(=O)[C@@H]1[C@@H](CO)[C@@H]2Cn3c(ccc(-c4cccc(OC)c4)c3=O)[C@H]1N2C(=O)c1cnccn1 | 11 | -5 | 0 | -2 | 0 | -2
CCC(=NCCN1CCOCC1)c1c(O)n(C2CCCCC2)c(=O)[nH]c1=O | / | -18 | 30* | / | 0 | 6
CC[C@@H](CO)NC(=O)[C@@H]1C=C2c3cccc4c3c(cn4C)C[C@H]2N(C)C1 | 64* | -280 | -2 | -2 | 2 | 1
COC(=O)[C@@H]1[C@@H](CO)[C@@H]2Cn3c(ccc(-c4ccccc4F)c3=O)[C@H]1N2Cc1ccncc1 | 18 | 107* | 0 | 0 | 1 | 0
O=C(Cc1ccccc1)NC(Oc1ccccc1Cl)C(Cl)(Cl)Cl (configuration not stated) | -2 | / | / | -3 | 0 | /
CCCCC(=O)N/N=C/c1c(O)n(CCc2ccccc2)c(=O)[nH]c1=O | -4 | -34 | 0 | 0 | 0 | 10
CN(C)c1ccc(/C=C/[N+](=O)[O-])cc1 | / | -25 | 0 | / | 1 | -18*
CC(C)(C)c1o[nH]c(=O)c1CC(N)C(=O)O (configuration not stated) | -10 | -5 | 0 | 0 | 0 | 1
COC(=O)[C@H]1[C@H](CO)[C@H]2Cn3c(ccc(-c4cccc(OC)c4)c3=O)[C@@H]1N2C(=O)c1cnccn1 | 5 | 1 | 0 | -3 | 0 | -1
